Measured values pooled from the literature.
Compare with care: the assays were run in different laboratories.
Target: Dual specificity mitogen-activated protein kinase kinase 5 (MAP2K5, Homo sapiens, UniProt Q13163)
Residues used in one study (Q13163 1-448): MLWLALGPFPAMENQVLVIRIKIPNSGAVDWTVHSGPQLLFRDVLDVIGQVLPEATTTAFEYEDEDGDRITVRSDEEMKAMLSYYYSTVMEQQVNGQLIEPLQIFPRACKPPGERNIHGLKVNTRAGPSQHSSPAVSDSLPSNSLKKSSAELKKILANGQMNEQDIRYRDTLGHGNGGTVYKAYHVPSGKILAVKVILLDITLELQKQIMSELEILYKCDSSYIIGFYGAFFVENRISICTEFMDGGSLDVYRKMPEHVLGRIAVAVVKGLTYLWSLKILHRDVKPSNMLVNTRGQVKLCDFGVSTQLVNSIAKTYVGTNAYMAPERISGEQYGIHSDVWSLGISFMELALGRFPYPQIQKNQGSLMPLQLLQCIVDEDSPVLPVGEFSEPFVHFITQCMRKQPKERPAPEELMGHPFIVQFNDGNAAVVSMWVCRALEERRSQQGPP

| Structure (SMILES) | effect on | method | concentration | remaining binding [%] |
| --- | --- | --- | --- | --- |
| O=C(c1ccc(Nc2nccc(-c3cc4ccccc4s3)n2)cc1)N1CCC(N2CCCC2)CC1 | binding | competition with immobilised ligand | 1 µM | 16 |
| N[C@@H]1CCN(c2nccc(-c3cnn4ncccc34)n2)C1 | binding | – | 1 µM | 97 |
| COc1cnc(Nc2cccc(S(N)(=O)=O)c2)nc1N1CCN(c2ccccc2)C(=O)C1 | binding | competition with immobilised ligand | 1 µM | 67 |
| C=CC(=O)N1CCC(C(=O)NCC(=O)N2CCN(c3nc(-c4cnc(N)nc4C(F)F)nc(N4CCOCC4)n3)CC2)CC1 | binding | competition with immobilised ligand | 1 µM | 77 |
| CN(C(=O)c1ccccc1)c1cc(N(C)c2ccc3c(c2)CCc2ccc(C(=O)NCCN4CCOCC4)cc2C3=O)ccc1F | cell-free assay | competition with immobilised ligand | 1 µM | 100 |
| C[C@H]1CCN(c2nccc(-c3cnn4ncccc34)n2)C1 | binding | – | 1 µM | 81 |
| CCCCN(CCCC)C(=O)CN1C[C@H](c2cc(OC)c3c(c2)OCO3)[C@@H](C(=O)O)[C@@H]1CC(C)(C)CCC | cell-free assay | competition with immobilised ligand | 1 µM | 100 |
| COc1ncc2cc3ccccc3nc2c1C#N | cell-free assay | competition with immobilised ligand | 5 µM | 94 |
| CN(c1nccc(-c2cnn3ncccc23)n1)C1CC1 | binding | – | 1 µM | 100 |
| c1cncc(-c2cccc(Nc3nccc(NC4CCCCC4)n3)c2)c1 | binding | competition with immobilised ligand | 10 µM | 23 |
| c1cnn2ncc(-c3ccnc(N4CCC45COC5)n3)c2c1 | binding | – | 1 µM | 30 |
| O=C(Nc1c[nH]nc1C(=O)NC1CCNCC1)c1cc(F)cc(F)c1 | binding | competition with immobilised ligand | 1 µM | 100 |
| F[C@@H]1CCN(c2nccc(-c3cnn4ncccc34)n2)C1 | binding | – | 1 µM | 100 |
| Nc1ncc2c(n1)-c1c([nH]c3ccc(C#CC4CC4)cc13)CCCC2 | binding | competition with immobilised ligand | 1 µM | 21 |
| CN1CCN(c2cnc3c(C4CCN(C(=O)c5ccc(OC(F)(F)F)cc5N)CC4)ncnc3c2)CC1 | cell-free assay | competition with immobilised ligand | 1 µM | 86 |
| Cc1cnn2ncc(-c3ccnc(N(C)C)n3)c2c1 | binding | – | 1 µM | 78 |
| O=C1NC(c2ccccn2)Sc2ccccc21 (stereo not shown) | cell-free assay | competition with immobilised ligand | 1 µM | 87 |
| CN(C)c1nccc(-c2cnn3ncccc23)n1 | binding | – | 1 µM | 68 |
| N#Cc1ccc(Nc2ccc3[nH]c(=O)[nH]c3c2)c(Cl)c1 | cell-free assay | competition with immobilised ligand | 1 µM | 100 |
| O=C(c1ccc(Nc2ncc(Cl)c(-c3cc4ccccc4s3)n2)cc1)N1CCC(N2CCCC2)CC1 | binding | competition with immobilised ligand | 1 µM | 2.9 |
| NS(=O)(=O)c1cc(NC(=O)Cc2ccccc2)ccc1Oc1cccc(Cl)c1 | cell-free assay | competition with immobilised ligand | 1 µM | 88 |
| Cc1cnc(Nc2ccc(C(=O)N3CCC(N4CCCC4)CC3)cc2)nc1-c1cc2ccccc2s1 | binding | competition with immobilised ligand | 1 µM | 0.4 |
